System: T10
Type: binding, llama
Conditions: cross-reactivity = IC50(TCC)/IC50(cross reacting compound) × 100; nanobody T10
Outline: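 Wild-type T10 (synthetic gene, pET28a(+), ompA leader, C-terminal His6/HA tags) expressed in BL21(DE3) (10 µM IPTG, 16 h, 15 °C), purified by Ni-NTA. Checkerboard-optimized TCC-BSA coat (4 h RT), 1% BSA block. Nanobody competed with serial dilutions of TCC (0–1 ug/mL) or related compounds, 1 h RT. Detection: anti-HA-peroxidase, TMB (pH 5.5, 10 min), A450.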

Molecule | CR (%) T10 [%]
O=C(Nc1ccc(Cl)cc1)Nc1ccc(Cl)c(Cl)c1 [TCC, 3-(4-chlorophenyl)-1-(3,4-dichlorophenyl)urea] | 100
O=C(Nc1ccc(Cl)c(Cl)c1)Nc1ccc(Cl)cc1O [2’-OH TCC] | 15
O=C(Nc1ccc(Cl)cc1)Nc1ccc(Cl)c(C(F)(F)F)c1 [3-Trifluoromethyl-4,4′-dichlorocarbanilide] | 15
CC(=O)N1CCC(NC(=O)Nc2ccc(OC(F)(F)F)cc2)CC1 [sEHi, #1555] | 0.9
O=C(Nc1ccc(Cl)cc1)Nc1ccc(Cl)cc1 [4,4’-Dichlorocarbanilide] | 100
Oc1cc(Cl)ccc1Oc1ccc(Cl)cc1Cl [Triclosan] | 0.9
Dinuron | ≤1
O=C(Nc1ccccc1)Nc1ccccc1 [Carbanilide] | 8.8
CS(=O)(=O)N1CCC(NC(=O)Nc2ccc(OC(F)(F)F)cc2)CC1 [sEHi, #1709] | 1.5

Source: PMC6774440 (Journal of molecular recognition : JMR, 2018)
